Measurements reported in ChEMBL document CHEMBL4138056, “T- and B-cell immunosuppressive activity of novel α-santonin analogs with humoral and cellular immune response in Balb/c mice” (Medchemcomm, 2017).

Legend:
B-cell line [1] = test: Immunosuppressive activity in Balb/c mouse B cells assessed as inhibition of LPS-induced cell proliferation at 10 uM after 48 hrs by MTT assay relative to control; format: functional
Summary of the method: (§1)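 Balb/c spleen single-cell suspension, RBCs lysed with tris-ammonium chloride, viability by trypan blue; 1×10^6 cells/mL stimulated with LPS (10 μg/mL) for B cells, test agent 1, 10 or 100 μM, 48 h at 37 °C, 5% CO2. MTT 4 h, DMSO solubilization, OD 540 nm; % change vs mitogen control; triplicate, three separate experiments.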

Murine T-cell line [2] = test: Immunosuppressive activity in Balb/c mouse T cells assessed as inhibition of ConA-induced cell proliferation at 1 uM after 48 hrs by MTT assay relative to control
B-cell line [3] = test: Cytotoxicity against Balb/c mouse B cells assessed as decrease cell survival at 100 uM by MTT assay; format: cell-based
Summary of the method: (§2)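 Balb/c splenocytes (RBC lysed with tris-ammonium chloride, trypan blue viability) seeded at 1×10^6 cells/mL with Con A or LPS (10 μg/mL each) and test agent at 1, 10 or 100 μM for 48 h at 37 °C, 5% CO2; MTT added for 4 h, formazan dissolved in DMSO, OD 540 nm. Cytotoxicity scored +/−; triplicate, three separate experiments.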

B-cell line [4] = test: Immunostimulant activity in Balb/c mouse B cells assessed as induction of LPS-induced cell proliferation at 100 uM after 48 hrs by MTT assay relative to control; format: cell-based; summary of the method: as §1
Murine T-cell line [5] = test: Cytotoxicity against Balb/c mouse T cells assessed as decrease in cell survival at 10 uM by MTT assay; format: cell-based; summary of the method: as §2
B-cell line [6] = test: Immunosuppressive activity in Balb/c mouse B cells assessed as inhibition of LPS-induced cell proliferation at 1 uM after 48 hrs by MTT assay relative to control; format: functional; summary of the method: as §1
Murine T-cell line [7] = test: Cytotoxicity against Balb/c mouse T cells assessed as decrease in cell survival at 1 uM by MTT assay; format: cell-based; summary of the method: as §2
B-cell line [8] = test: Cytotoxicity against Balb/c mouse B cells assessed as decrease cell survival at 10 uM by MTT assay; format: cell-based; summary of the method: as §2
Murine T-cell line [9] = test: Immunosuppressive activity in Balb/c mouse T cells assessed as inhibition of ConA-induced cell proliferation at 10 uM after 48 hrs by MTT assay relative to control
B-cell line [10] = test: Cytotoxicity against Balb/c mouse B cells assessed as decrease cell survival at 1 uM by MTT assay; format: cell-based; summary of the method: as §2
Murine T-cell line [11] = test: Cytotoxicity against Balb/c mouse T cells assessed as decrease in cell survival at 100 uM by MTT assay; format: cell-based; summary of the method: as §2
Murine T-cell line [12] = test: Immunostimulant activity in Balb/c mouse T cells assessed as induction of ConA-induced cell proliferation at 100 uM after 48 hrs by MTT assay relative to control
Murine T-cell line [13] = test: Immunosuppressive activity in Balb/c mouse T cells assessed as inhibition of ConA-induced cell proliferation at 100 uM after 48 hrs by MTT assay relative to control
B-cell line [14] = test: Immunosuppressive activity in Balb/c mouse B cells assessed as inhibition of LPS-induced cell proliferation at 100 uM after 48 hrs by MTT assay relative to control; format: functional; summary of the method: as §1
B-cell line [15] = test: Immunostimulant activity in Balb/c mouse B cells assessed as induction of LPS-induced cell proliferation at 10 uM after 48 hrs by MTT assay relative to control; format: cell-based; summary of the method: as §1

Structure (SMILES) | inhibition at 10 µM (B-cell line [1]) [%] | inhibition at 1 µM (Murine T-cell line [2]) [%] | Activity (B-cell line [3]) | Activity (B-cell line [4]) [%] | Activity (Murine T-cell line [5]) | inhibition at 1 µM (B-cell line [6]) [%] | Activity (Murine T-cell line [7]) | Activity (B-cell line [8]) | inhibition at 10 µM (Murine T-cell line [9]) [%] | Activity (B-cell line [10]) | Activity (Murine T-cell line [11]) | Activity (Murine T-cell line [12]) [%] | inhibition at 100 µM (Murine T-cell line [13]) [%] | inhibition at 100 µM (B-cell line [14]) [%] | Activity (B-cell line [15]) [%]
Cc1cc(O)c(C)c2c1CC[C@H]1[C@H](C)C(=O)O[C@@H]21 | 24.9 | 22.1 | Toxic | 38.25 | Toxic | 23.3 | Toxic | Toxic | 27.4 | Toxic | Toxic | 58.13 |  |  | 
CCCCCOc1cc(C)c2c(c1C)[C@@H]1OC(=O)[C@@H](C)[C@@H]1CC2 | 32.4 | 11.1 | Toxic |  | Toxic | 29.5 | Toxic | Toxic | 33.1 | Toxic | Toxic |  | 29.4 | 9.59 | 
COc1ccc(NC(=O)CCC(=O)Oc2cc(C)c3c(c2C)[C@@H]2OC(=O)[C@@H](C)[C@@H]2CC3)cc1 | 52 | 1 | Toxic |  | Non-Toxic | 17.7 | Non-Toxic | Non-Toxic | 35 | Non-Toxic | Toxic |  | 58 | 68 | 
CCCCCCCC(=O)Oc1cc(C)c2c(c1C)[C@@H]1OC(=O)[C@@H](C)[C@@H]1CC2 |  | 50.4 | Toxic |  | Non-Toxic | 37.5 | Non-Toxic | Non-Toxic | 43.1 | Non-Toxic | Toxic |  | 4.22 | 57.3 | 53.12
CCCOc1cc(C)c2c(c1C)[C@@H]1OC(=O)[C@@H](C)[C@@H]1CC2 | 49 | 33 | Toxic |  | Toxic | 47 | Non-Toxic | Toxic | 41 | Non-Toxic | Toxic | 36 |  | 43 | 
Cc1cc(OCc2ccccc2)c(C)c2c1CC[C@H]1[C@H](C)C(=O)O[C@@H]21 | 74 | 58 | Toxic | 29 | Non-Toxic | 53 | Non-Toxic | Non-Toxic | 60 | Non-Toxic | Toxic | 16 |  |  | 
CCCCOc1cc(C)c2c(c1C)[C@@H]1OC(=O)[C@@H](C)[C@@H]1CC2 | 33.3 | 32 | Non-Toxic |  | Non-Toxic | 25.2 | Non-Toxic | Non-Toxic | 51 | Non-Toxic | Non-Toxic |  | 33.8 | 39 | 
CCCCCC(=O)Oc1cc(C)c2c(c1C)[C@@H]1OC(=O)[C@@H](C)[C@@H]1CC2 | 26 | 39.4 | Toxic | 7.29 | Toxic | 22.9 | Non-Toxic | Toxic | 46 | Non-Toxic | Toxic |  | 78.9 |  | 
Cc1cc(OC(=O)c2ccccc2)c(C)c2c1CC[C@H]1[C@H](C)C(=O)O[C@@H]21 | 43.8 | 71.8 | Non-Toxic |  | Non-Toxic | 18.8 | Non-Toxic | Non-Toxic | 39.4 | Non-Toxic | Non-Toxic | 23.94 |  | 17.7 | 
COc1cc(C)c2c(c1C)[C@@H]1OC(=O)[C@@H](C)[C@@H]1CC2 | 19.1 | 50 | Toxic |  | Toxic | 42 | Toxic | Toxic | 23.2 | Toxic | Toxic |  | 16.1 | 21 | 
CCCCC(=O)Oc1cc(C)c2c(c1C)[C@@H]1OC(=O)[C@@H](C)[C@@H]1CC2 | 49 | 43.2 | Toxic | 6.25 | Non-Toxic | 2.08 | Non-Toxic | Non-Toxic | 29.6 | Non-Toxic | Toxic | 28.16 |  |  | 
CCOc1cc(C)c2c(c1C)[C@@H]1OC(=O)[C@@H](C)[C@@H]1CC2 | 1 | 28 | Toxic |  | Toxic | 35 | Non-Toxic | Toxic | 5 | Non-Toxic | Toxic | 16 |  | 46 | 
Cc1cc(OCc2ccc(Cl)cc2)c(C)c2c1CC[C@H]1[C@H](C)C(=O)O[C@@H]21 | 37 | 15 | Toxic |  | Non-Toxic | 37 | Non-Toxic | Non-Toxic | 33 | Non-Toxic | Toxic |  | 45 | 28 | 
